Consider one compound from publication PMC4777260 (Pharmacology Research & Perspectives, 2016).

One series concerns PT. Put plainly: Ex vivo prothrombin time. Format: in vivo, rat. The settings on record: plasma collected post-AVS, small molecule study. A digest of the protocol: (§1)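 Rats received a steady-state IV bolus-plus-infusion. A terminal blood sample was taken after the shunt and bleeding procedures into sodium citrate (11 mmol/L final). It was centrifuged at 2500g, 4°C, 15 min. One platelet-poor plasma aliquot was used for clotting times and the other for plasma drug concentration.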

A short description of series [1]: Fraction unbound in plasma by equilibrium dialysis, rat. Format: in vitro ADME. A digest of the protocol:
(§2)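 Plasma fraction unbound was determined by equilibrium dialysis in triplicate. Its standard error fed simulations of clinically relevant concentration ranges.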

A further series relates to aPTT. The series can be described thus: Ex vivo activated partial thromboplastin time. In kind it is in vivo, rat. The settings on record: plasma collected post-AVS, small molecule study. A digest of the protocol: as §1
For series [2], the system named is rat arteriovenous shunt (AVS/thrombosis). The series can be described thus: Rat arteriovenous shunt. Format: in vivo. A digest of the protocol:
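Male Sprague Dawley rats (350–400 g) were anaesthetised with thiobutabarbital. Test compound or vehicle (35% w/v hydroxypropyl-β-cyclodextrin, 10 mmol/L phosphate buffer) was given as an IV bolus plus constant infusion: five doses, n ≥ 10/group, blinded. At 15 min, a carotid–jugular shunt with silk thread ran 15 min. CW = thread weight gain. A vehicle-proportional Imax model was fitted to CW versus plasma concentration.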

Series [3] deals with fXa. Put plainly: Calculated fXa enzyme occupancy. Set-up: species or system human. Particulars: C min 107 ng/mL, 5 mg BID SPAF dose.
In another series the target is Human fIXa (Homo sapiens, UniProt P00740). The series can be described thus: fIXa inhibition constant. Format: biochemical.
Series [4] can be described thus: Fraction unbound in plasma by equilibrium dialysis, human. In kind it is in vitro ADME. A digest of the protocol: as §2
In another series the target is rat fIXa (Rattus norvegicus, UniProt P16296). The series can be described thus: fIXa inhibition constant. Format: biochemical.
Series [5] relates to rat cuticle bleeding time (CBT). The series can be described thus: Rat cuticle bleeding time. In kind it is in vivo. A digest of the protocol: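 Same anaesthetised, IV bolus-plus-infusion rats as the shunt study. Five minutes after shunt placement, two hind-paw toe cuticles were cut at the quick. The paw was immersed in 37° lactated Ringer's, and time to bleeding cessation was recorded (10 min maximum). A linear model of CBT versus plasma concentration treated 600 s values as right-censored. Median and 5th/95th percentiles were simulated from parameter standard errors.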

The nature of a further series: Rat pharmacokinetics. The settings on record: in vivo.
The subject of series [6] is fXa. Particulars: equal fXa occupancy human/rat.
Series [7] relates to fXa. The series can be described thus: Calculated fXa enzyme occupancy. Particulars: rat AVS.
For series [8], the system named is fIIa formation (thrombin generation). Put plainly: Ex vivo thrombin generation assay. Format: in vivo, rat. The settings on record: TF 1, 5, 20 pmol/L trigger.

Chain of Human fIXa (P00740 227-461 limits assumed): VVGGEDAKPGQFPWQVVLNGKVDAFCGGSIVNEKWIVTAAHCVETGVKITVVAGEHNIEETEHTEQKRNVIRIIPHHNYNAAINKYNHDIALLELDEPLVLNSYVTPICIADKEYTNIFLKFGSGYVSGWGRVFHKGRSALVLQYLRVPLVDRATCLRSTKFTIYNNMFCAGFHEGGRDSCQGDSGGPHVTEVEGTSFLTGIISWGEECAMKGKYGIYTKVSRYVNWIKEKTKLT
Chain of Human fIXa (P00740 47-191 partner limits assumed): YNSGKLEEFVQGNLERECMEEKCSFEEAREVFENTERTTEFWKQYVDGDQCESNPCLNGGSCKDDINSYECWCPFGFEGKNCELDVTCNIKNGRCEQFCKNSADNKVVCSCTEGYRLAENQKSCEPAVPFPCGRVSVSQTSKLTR
Chain of rat fIXa (P16296 228-462 limits assumed): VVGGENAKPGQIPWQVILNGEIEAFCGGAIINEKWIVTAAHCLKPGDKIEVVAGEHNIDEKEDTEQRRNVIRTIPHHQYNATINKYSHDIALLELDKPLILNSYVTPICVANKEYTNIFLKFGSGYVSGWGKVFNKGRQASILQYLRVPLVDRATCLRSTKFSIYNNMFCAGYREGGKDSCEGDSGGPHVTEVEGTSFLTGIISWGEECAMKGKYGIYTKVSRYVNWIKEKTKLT
Chain of rat fIXa (P16296 40-185 partner limits assumed): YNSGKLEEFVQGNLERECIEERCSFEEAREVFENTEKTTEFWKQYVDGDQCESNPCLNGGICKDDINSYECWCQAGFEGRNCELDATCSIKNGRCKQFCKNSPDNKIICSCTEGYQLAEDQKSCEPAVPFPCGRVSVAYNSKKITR

In the case of `COc1ccc(-n2nc(C(N)=O)c3c2C(=O)N(c2ccc(N4CCCCC4=O)cc2)CC3)cc1` [Apixaban], the “effect on PT (in words)” value with PT was “concentration‐dependent increase”. Also, the fraction unbound was 0.019 in series [1] and 0.093 ± 0.013 in [4]. The “effect on aPTT (in words)” value in the series on aPTT was “concentration‐dependent increase”. The “target CW corresponding to the apixaban clinical C min” value in series [2] (PK/PD model simulation at rat equivalent of clinical C min) was 16 (12–24) mg. Moreover, the “CW reduction vs vehicle (in words)” value in [2] (two highest doses A4 (3/3.75 mg/kg), A5 (8/10.2 mg/kg)) is reported as “significant CW reduction”. Moreover, the “I max (maximal inhibition of CW)” value in [2] (vehicle-proportional Imax PK/PD model of CW vs rat plasma concentration) amounted to 0.946. In addition, the “calculated EO achieved at median C min” value in the series with fXa [3] is 99.2%. The Ki at Human fIXa and on rat fIXa was greater than 30 µM in each case. Moreover, the “animals that reached the limit of the CBT assay (600 sec)” value in [5] (higher doses) was 17. Further, the “Slope (slope of the drug effect on bleeding time)” value in [5] (linear PK/PD model of CBT vs rat plasma concentration) amounted to 29.6. The “effect on CBT vs vehicle (in words)” value in [5] (two effective doses A4, A5) is “significant prolongation of the CBT”. For the same compound, the clearance in the series “Rat pharmacokinetics” came out at 12 mL/min/kg. Also, the half-life in the series “Rat pharmacokinetics” is 51.6 min. In addition, in the series with fXa [6], the “predicted rat equivalent of C avg” value is 24 µM. Further, the “fXa EO required to ensure CW <50 mg in all animals” value in the series with fXa [7] is reported as greater than 99%. Further, the “activity in TGA (in words)” value in series [8] is reported as “activity was constant across the TF concentration tested”.
